Reference: PubChem BioAssay
Records with an inconclusive call do not appear.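 Rule for the calls, unless noted: active = inhibition over a set limit, the all-compound mean plus 3 SD, in both replicate runs; inconclusive = over that limit in just one replicate run; inactive = at or under that limit in both runs.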

Key:
[1] = S. cerevisiae growth inhibition in permissive medium (OD615), pilot counter-assay for S. cerevisiae lifespan shortening project, permissive growth control (AID 705;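 active = growth inhibition above 25% in both replicates, a cutoff set 3 SD above the mean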); details: OD615, 24 h, at 10 µM, active compounds read high
Outline: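 Test system: Saccharomyces cerevisiae strain carrying genetically modified DeaD replicative-lifespan system; buffer or medium: SC raffinose/galactose permissive medium; dosing: one dose 10 µM, DMSO 0.25% final; times: 24 h exposure, 30 °C; measured by: OD at 615 nm; read-out basis: growth inhibition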

[2] = S. cerevisiae growth inhibition in restrictive medium, OD615, pilot screen, restrictive growth control, yeast lifespan reduction project (AID 706;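 active = growth inhibition above a set limit, 3 SD over mean compound inhibition, in both replicates, cut at about 43% in these data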;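 note: modified DeaD lifespan yeast strain shifted to restrictive glucose medium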); details: OD615, 48 h, at 10 µM, active compounds read high
Outline: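 material = engineered S. cerevisiae DeaD strain | buffer or medium = glucose-based CSMM-D restrictive medium | dosing = one concentration, 10 µM final, 0.25% DMSO | schedule = 4 h pre-growth plus 48 h compound exposure, 30 °C | detection = OD615 absorbance reading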

[3] = doxorubicin toxicity protection in MRP-1 cells – H69AR cells, CellTiter-Glo, duplicate, MRP-1 activator project, pilot screen (AID 807;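 active = viability increase at or above a cutoff of the median across tested compounds plus 3 SD, cut at about 8.5% in these data, passing the limit was not always enough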;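 note: compound pretreatment 18-22 h then 72 h combined with doxorubicin; 0% = doxorubicin alone and 100% = vehicle without doxorubicin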); details: H69AR viability with doxorubicin, CellTiter-Glo luminescence; at 10 µM; active compounds read high
[4] = viability of HCT116 without oncogenic beta-catenin – human colon tumor cells, pilot screen (AID 823;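 active = cell viability at or below a set limit in both duplicate runs, the limit being the all-compound median minus 4 SD, cut at about 23% in these data, passing the limit was not always enough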;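 note: 0% = wells killed by 20 µM Hyamine and 100% = untreated DMSO cell wells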); details: HCT116 beta-catenin knockout viability, CellTiter-Glo, 60 h; at 10 µM; active compounds read low
[5] = viability of PTEN-null HCT116 cells – cell-based, HCT116 clonal line, CellTiter-Glo, pilot screen (AID 824;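 active = viability at or below 27.92% in each of two runs, the all-compound median minus 4 SD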;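 note: 0% = 20 µM Hyamine control and 100% = vehicle cell control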); details: HCT116 PTEN-deleted viability, 60 h, at 10 µM, active compounds read low
[6] = RAM pathway blockade in budding yeast – dse1pr::URA3 reporter, 5-FOA selection, pilot screen (AID 869);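 note: 0% = DMSO wells with no growth and 100% = 10 µM 1-NA-PP1 with full growth; RAM network block rescues cells from 5-FOA so hits raise OD615 growth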; details: S. cerevisiae dse1pr::URA3 5-FOA growth, OD615, 2 d; at 10 µM; active compounds read high; strain carries analog-sensitive mutant Cbk1 kinase
[7] = RAM signaling pathway blockade in yeast – S. cerevisiae, Pdr1DBD-CYC8 efflux-inhibited sensitized strain, primary screen (AID 1298;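 active = RAM network inhibition above 8.4% in each of two replicates, 3 SD over the compound average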;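 note: 0% = DMSO untreated cells without growth and 100% = 10 µM 1-NA-PP1 full growth; higher means more yeast growth rescued from 5-FOA killing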); details: S. cerevisiae cbk1-as DSE1-URA3 strain, 5-FOA growth OD615, 2 d; at 50 µM; active compounds read high

CCOC(=O)CSc1nnc(Cn2c(=O)sc3ccccc32)n1-c1ccccc1C
inactive: growth inhibition [1] -8.34% | growth inhibition [2] -6.71% | viability increase [3] -1.07% | viability [4] 96.2% | viability [5] 96% | inhibition [6] 2.26% | RAM network inhibition [7] 2.24%

O=C(CCN1CCN(c2ccccc2)CC1)Nc1ccc2c(c1)OCO2
inactive: growth inhibition [1] -5.71% | growth inhibition [2] 0.05% | viability increase [3] -4.06% | viability [4] 91.7% | viability [5] 92.4% | inhibition [6] 2.58% | RAM network inhibition [7] 1.28%

O=C(CSc1ccccn1)c1ccc2c(c1)OCO2
inactive: growth inhibition [1] -3.07% | growth inhibition [2] 9.94% | viability increase [3] -0.21% | viability [4] 99.2% | viability [5] 96.2% | inhibition [6] 0.92% | RAM network inhibition [7] 2.86%

O=C(NCCC1=CCCCC1)C1CCN(c2nnc(-n3cccc3)s2)CC1
inactive: growth inhibition [1] 3.32% | growth inhibition [2] 4.32% | viability increase [3] -0.38% | viability [4] 85.2% | viability [5] 82.2% | inhibition [6] 2.42% | RAM network inhibition [7] 1.13%

CCn1c(SCC(=O)NCCOc2ccccc2)nc2ccccc2c1=O
inactive: growth inhibition [1] -0.73% | growth inhibition [2] -21.3% | viability increase [3] -1.87% | viability [4] 93.8% | viability [5] 92.6% | inhibition [6] 1.08% | RAM network inhibition [7] 4.35%

Cc1nnc(Nc2ccc3c(c2)OCO3)c2ccccc12
inactive: growth inhibition [1] -10.6% | growth inhibition [2] -15.2% | viability increase [3] -3.25% | viability [4] 92% | viability [5] 91.7% | inhibition [6] 0.365% | RAM network inhibition [7] 4.96%

COc1ccc(NC(=O)CSc2nnc(Cn3c(=O)sc4ccccc43)n2C)cc1OC
inactive: growth inhibition [1] -10.7% | growth inhibition [2] -14.9% | viability increase [3] -2.38% | viability [4] 86.5% | viability [5] 92.2% | inhibition [6] 1.91% | RAM network inhibition [7] 4.34%

COc1cccc(C2CC(c3ccccc3C)n3nc(N)nc3N2)c1 (stereo not drawn)
inactive: growth inhibition [1] -7.81% | growth inhibition [2] 7.97% | viability increase [3] -2.32% | viability [4] 107% | viability [5] 86.5% | inhibition [6] 0.35% | RAM network inhibition [7] 8.21%

Cc1sc2nc(SCC(=O)NCc3ccco3)n(C)c(=O)c2c1C
inactive: growth inhibition [1] -4.25% | growth inhibition [2] -12.5% | viability increase [3] -4.96% | viability [4] 105% | viability [5] 94.3% | inhibition [6] 2.1% | RAM network inhibition [7] 3.82%

CCOC(=O)c1cnc2nc[nH]n2c1=O
inactive: growth inhibition [1] 1.53% | growth inhibition [2] 11.7% | viability increase [3] 2.64% | viability [4] 104% | viability [5] 103% | inhibition [6] 0.33% | RAM network inhibition [7] -0.24%

O=C(NC1CSC/C1=N\O)c1ccccc1 (stereo not drawn)
inactive: growth inhibition [1] -9.51% | growth inhibition [2] -1.84% | viability increase [3] -2.52% | viability [4] 103% | viability [5] 101% | inhibition [6] 1.17% | RAM network inhibition [7] 1.84%

Cc1ccc(Cl)cc1N1CCN(C(=O)COc2ccc(S(=O)(=O)NC(C)C)cc2)CC1
inactive: growth inhibition [1] 4.32% | growth inhibition [2] -7.2% | viability increase [3] -4.67% | viability [4] 37.3% | viability [5] 54.8% | inhibition [6] 1% | RAM network inhibition [7] 6.06%

C#CCn1c(=NC(=O)CN2C(=O)CCC2=O)sc2cccc(C)c21
inactive: growth inhibition [1] -15.5% | growth inhibition [2] -1.5% | viability increase [3] -3.32% | viability [4] 93.3% | viability [5] 88.8% | inhibition [6] 1.89% | RAM network inhibition [7] 2.03%

O=C(NCCn1cc(SCC(=O)N2CCOCC2)c2ccccc21)c1ccccc1
inactive: growth inhibition [1] 1.06% | growth inhibition [2] -5.21% | viability increase [3] 0.4% | viability [4] 97% | viability [5] 99.8% | inhibition [6] -0.225% | RAM network inhibition [7] 0.78%

CCOC(=O)CCSCC(=O)Nc1nnc(C)s1
inactive: growth inhibition [1] -1.14% | growth inhibition [2] -0.57% | viability increase [3] 0.86% | viability [4] 113% | viability [5] 100% | inhibition [6] 0.55% | RAM network inhibition [7] 3.07%

COc1ccc2c(=O)c(N3C(=O)c4ccccc4C3=O)c(C)oc2c1
inactive: growth inhibition [1] -11.8% | growth inhibition [2] -0.32% | viability increase [3] -1.12% | viability [4] 94.2% | viability [5] 92.6% | inhibition [6] -0.25% | RAM network inhibition [7] 1.33%

O=C(O)C1CCCCN1S(=O)(=O)c1ccc(Cl)s1 (stereo not drawn)
inactive: growth inhibition [1] -2.17% | growth inhibition [2] 1.02% | viability increase [3] -1.27% | viability [4] 101% | viability [5] 97.3% | inhibition [6] 0.505% | RAM network inhibition [7] -0.42%

Cc1cc(C)nc(SCC(=O)Oc2ccc3oc(=O)cc(C)c3c2)n1
inactive: growth inhibition [1] -15.6% | growth inhibition [2] -10.1% | viability increase [3] -3.67% | viability [4] 97% | viability [5] 95.4% | inhibition [6] 1.63% | RAM network inhibition [7] 3.39%

CCOc1cc(C(=O)Nc2nnc(C)s2)cc(OCC)c1OCC
inactive: growth inhibition [1] -0.31% | growth inhibition [2] 0.555% | viability increase [3] -4.22% | viability [4] 108% | viability [5] 97.7% | inhibition [6] 0.43% | RAM network inhibition [7] 0.63%

COc1cccc(C(c2sc3ncnn3c2O)N2CCc3ccccc3C2)c1 (stereo not drawn)
inactive: growth inhibition [1] -0.12% | growth inhibition [2] 2.29% | viability increase [3] 2.58% | viability [4] 104% | viability [5] 93.2% | inhibition [6] 1.8% | RAM network inhibition [7] 11.3%

CC1CCN(CCCn2c(=S)[nH]c3ccccc3c2=O)CC1
inactive: growth inhibition [1] 1.02% | growth inhibition [2] 10.3% | viability increase [3] -2.18% | viability [4] 91.3% | viability [5] 93.7% | inhibition [6] 1.1% | RAM network inhibition [7] 0.66%

Cc1ccc(OCC(=O)O)c(-n2nc3ccccc3n2)c1
inactive: growth inhibition [1] -10.3% | growth inhibition [2] 0.43% | viability increase [3] 0.43% | viability [4] 89.9% | viability [5] 102% | inhibition [6] 2.7% | RAM network inhibition [7] 2.69%

COc1ccc(-c2nnc3ccc(SCC(=O)N4CCCCCC4)nn23)cc1OC
inactive: growth inhibition [1] 1.58% | growth inhibition [2] -3.42% | viability increase [3] -4.16% | viability [4] 103% | viability [5] 109% | inhibition [6] 0.615% | RAM network inhibition [7] 0.05%

Cc1ccc(OS(=O)Nc2cccc3nccnc23)cc1 (stereo not drawn)
inactive: growth inhibition [1] 1.61% | growth inhibition [2] 13.2% | viability increase [3] -4.19% | viability [4] 56.8% | viability [5] 55% | inhibition [6] 1.72% | RAM network inhibition [7] 2.2%
